Results on 18 compounds are retold here after ChEMBL document CHEMBL4680152, “Molecular design, synthesis, and biological evaluation of bisamide derivatives as cyclophilin A inhibitors for HCV treatment” (Eur J Med Chem, 2020).

The nature of series [1]: Selectivity index, ratio of CC50 for human Huh7.5 cells to EC50 for HCV genotype 2a JFH-1 infected in human Huh7.5 cells. Type of series: toxicity, cell-based. The conditions noted are these: read-out: Ratio CC50/EC50. Put shortly:
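This is the CC50/EC50 ratio. CC50 came from MTT viability of mock-infected Huh7.5 cells. EC50 came from Renilla luciferase in Huh7.5 cells infected with JFH1-Luc (MOI 0.004) and read 3 days post-infection, with 3-fold serial compound dilutions. Both were run in parallel, in triplicate.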

Series [2] in a line: Antiviral activity against recombinant HCV genotype 2a JFH-1 infected in human Huh7.5 cells after 3 days by renilla luciferase reporter gene assay. The format is functional, cell-based, Hepatitis C virus subtype 2a. The following applies: Hepatitis C virus, JFH-1, Huh7.5, 72 h. Put shortly:
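Huh7.5 cells in DMEM with 10% FBS were infected with JFH1-Luc reporter virus at MOI 0.004 for 5 h at 37 °C while exposed to 3-fold serial dilutions of compound. On day 3 post-infection, the cells were lysed and Renilla luciferase activity was read. EC50 was calculated from the signal. Run in triplicate.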
Background: A reporter such as luciferase makes a cellular process visible.

A short description of series [3]: Cytotoxicity against human Huh7.5 cells assessed as reduction in cell viability after 3 days by MTT assay. Type of series: cell-based. The following applies: time 3 day. The gist of the method: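 Huh7.5 cells were mock-infected and then treated with increasing concentrations of compound (3-fold serial dilutions), in parallel with the antiviral plates. Viability was measured by MTT assay and CC50 was derived. Run in triplicate.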
(In general: Tetrazolium dyes change colour on reduction, which living cells bring about.)

Series [4] deals with Peptidyl-prolyl cis-trans isomerase A (Homo sapiens, UniProt P62937). Kind of series: Binding affinity to Cyclophilin A (unknown origin) by surface plasmon resonance analysis. Put shortly: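 SPR was used. CypA was immobilized by EDC/NHS activation, diluted in 10 mM sodium acetate pH 6.0, then quenched with 1 M ethanolamine pH 8.5. A protein-free reference channel was used. Running buffer was PBS with 5% DMSO at 30 µL/min, with 3 min association and 4 min dissociation. Regeneration used 50 mM NaOH. KD came from kinetic fitting.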
Sequence of Peptidyl-prolyl cis-trans isomerase A (P62937 whole entry): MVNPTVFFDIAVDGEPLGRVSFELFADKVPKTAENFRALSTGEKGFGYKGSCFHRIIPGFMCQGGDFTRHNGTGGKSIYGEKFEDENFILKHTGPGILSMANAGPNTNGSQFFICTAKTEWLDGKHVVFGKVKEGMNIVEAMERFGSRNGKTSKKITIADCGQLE

Broadly, the EC50 is the concentration giving half of the maximal effect. As usually defined, the CC50 is the concentration giving 50% cytotoxicity. Consider `COc1cc(C(C(=O)NC2CCCCC2)N(C(=O)Cc2c[nH]c3ccccc23)c2cccc3ccccc23)cc(OC)c1OC` (centres undefined), for which the selectivity ratio in series [1] turned out to be 3.4. Further, the EC50 in series [2] was found to be 9.4 µM. For the same compound, the half-maximal cytotoxic concentration (CC50) at 72 h in series [3] turned out to be 33.2 µM.

Broadly, the Kd is the free concentration of one partner at which half of the binding sites on the other are occupied at equilibrium, for simple one-to-one binding. A high value points to lower affinity. Consider `COc1ccc(CCN(C(=O)Cc2c[nH]c3ccccc23)C(C(=O)NC2CCCCC2)c2cc(OC)c(OC)c(OC)c2)cc1OC` (centres undefined), for which the selectivity ratio in series [1] is over 18.9. Besides, in series [2], the EC50 amounted to 5.3 µM. Moreover, the CC50 at 72 h in series [3] is over 100 µM. In series [4], this compound displayed a Kd of 3.66 µM.

For the compound `COc1ccc(C(C(=O)NC2CCCCC2)N(CC(OC)OC)C(=O)Cc2c[nH]c3ccccc23)cc1OC` (centres undefined), the EC50 in series [2] is over 54.5 µM. The CC50 at 72 h in series [3] stood at 54.5 µM.

With `COc1cc(C(C(=O)NC(C)(C)C)N(C(=O)Cc2c[nH]c3ccccc23)c2ccc(C(C)C)cc2)cc(OC)c1OC` (centres undefined), in series [1], the selectivity ratio amounted to 2.3. For the same compound, the EC50 in series [2] stood at 6.3 µM. Besides, in series [3], the CC50 at 72 h was determined as 13.9 µM.

As to `COc1ccc(N(C(=O)Cc2c[nH]c3ccccc23)C(C(=O)NC2CCCCC2)c2cc(OC)c(OC)c(OC)c2)cc1OC` (centres undefined), the selectivity ratio in series [1] was 5.5. Moreover, the EC50 in series [2] is 10.2 µM. Also, the CC50 at 72 h in series [3] amounted to 56.7 µM.

On to `COc1cc(C(C(=O)NC2CCCCC2)N(C(=O)Cc2c[nH]c3ccccc23)c2ccc(C(C)C)cc2)cc(OC)c1OC` (centres undefined), for which the selectivity ratio in series [1] was over 19.2. Also, the EC50 in series [2] was found to be 5.2 µM. Moreover, the CC50 at 72 h in series [3] is over 100 µM.

Consider `COc1ccc(C(C(=O)NC2CCCCC2)N(C(=O)Cc2c[nH]c3ccccc23)C2CCCCC2)cc1OC` (centres undefined), for which the EC50 in series [2] is over 14.6 µM. Also, the CC50 at 72 h in series [3] was 14.6 µM.

Consider `COc1cc(C(C(=O)NC(C)(C)C)N(C(=O)c2cc3ccccc3[nH]2)c2ccc(C(C)C)cc2)cc(OC)c1OC` (centres undefined), for which the selectivity ratio in series [1] turned out to be 6.2. The EC50 in series [2] is 5.9 µM. Further, the CC50 at 72 h in series [3] turned out to be 36.7 µM.

For `COc1ccc(N(C(=O)Cc2c[nH]c3ccccc23)C(C(=O)NC2CCCCC2)c2ccc(OC)c(OC)c2)cc1` (centres undefined), the selectivity ratio in series [1] was 8.6. Moreover, the EC50 in series [2] amounted to 3.8 µM. The CC50 at 72 h in series [3] stood at 32.7 µM.

On to `COc1ccc(C(C(=O)NC2CCCCC2)N(C(=O)Cc2c[nH]c3ccccc23)c2ccc(OC)c(OC)c2)cc1OC` (centres undefined), for which, in series [1], the selectivity ratio amounted to 10.5. For the same compound, in series [2], the EC50 was 5.3 µM. Besides, in series [3], the CC50 at 72 h was 55.3 µM.

As for `COc1ccc(N(C(=O)Cc2c[nH]c3ccccc23)C(C(=O)NC2CCCCC2)c2cc(OC)c(OC)c(OC)c2)cc1` (centres undefined), in series [1], the selectivity ratio came to 9. Besides, the EC50 in series [2] turned out to be 5 µM. In series [3], the CC50 at 72 h came out at 44.8 µM.

For the compound `COc1ccc(C(C(=O)NC2CCCCC2)N(C(=O)Cc2c[nH]c3ccccc23)c2ccc(Br)cc2)c(OC)c1OC` (centres undefined), the EC50 in series [2] was over 7.2 µM. The CC50 at 72 h in series [3] amounted to 7.2 µM.

Take `COc1ccc(Cn2cc(CC(=O)N(c3ccccc3)C(C(=O)NC3CCCCC3)c3ccccc3)c3ccccc32)cc1` (centres undefined): the EC50 in series [2] is over 24.4 µM. Moreover, the CC50 at 72 h in series [3] was 24.4 µM.

Turning to `COc1ccc(C(C(=O)NC2CCCCC2)N(C(=O)Cc2c[nH]c3ccccc23)c2ccc(C(C)C)cc2)c(OC)c1OC` (centres undefined), the EC50 in series [2] is over 5.9 µM. Further, the CC50 at 72 h in series [3] was 5.9 µM.

`COc1ccc(C(C(=O)NC2CCCCC2)N(C(=O)Cc2c[nH]c3ccccc23)c2ccc(C(C)C)cc2)cc1OC` (centres undefined): the selectivity ratio in series [1] was 3.5. For the same compound, the EC50 in series [2] was 2 µM. Also, in series [3], the CC50 at 72 h is 6.9 µM.

With `NC(=O)c1ncn([C@@H]2O[C@H](CO)[C@@H](O)[C@H]2O)n1` [RIBAVIRIN], in series [1], the selectivity ratio was over 6.1. In addition, the EC50 in series [2] was over 100 µM. Further, the CC50 at 72 h in series [3] is 16.3 µM.

As for `COc1ccc(C(C(=O)NC2CCCCC2)N(C(=O)Cc2c[nH]c3ccccc23)c2ccccc2)c(OC)c1OC` (centres undefined), the EC50 in series [2] is over 18.8 µM. Also, in series [3], the CC50 at 72 h turned out to be 18.8 µM.

For `COc1cc(C(C(=O)NC2CCCCC2)N(C(=O)c2cc3ccccc3[nH]2)c2ccc(C(C)C)cc2)cc(OC)c1OC` (centres undefined), the selectivity ratio in series [1] is 9.7. The EC50 in series [2] stood at 2 µM. Further, the CC50 at 72 h in series [3] was determined as 19.4 µM.
